# A selection: hits, their analogues and other compounds. The true share with any hit is near 3.7%.
# procasp3 activ: procaspase-3 (human) activation; P42574; recombinant procaspase-3 D3A, Ac-DEVD-pNA absorbance 405 nm; activation, % at 8.5 µM; 0.11% of 330,000 active; AID 463141;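 active means activation above the mean of all tested compounds plus 3 SD, cut at about 21% in these data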;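 further: 0% = DMSO alone and 100% = DMSO wells spiked with extra 5 µM PC-3 D3A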
# Target sequence (P42574 whole entry D9A/D28A/D175A): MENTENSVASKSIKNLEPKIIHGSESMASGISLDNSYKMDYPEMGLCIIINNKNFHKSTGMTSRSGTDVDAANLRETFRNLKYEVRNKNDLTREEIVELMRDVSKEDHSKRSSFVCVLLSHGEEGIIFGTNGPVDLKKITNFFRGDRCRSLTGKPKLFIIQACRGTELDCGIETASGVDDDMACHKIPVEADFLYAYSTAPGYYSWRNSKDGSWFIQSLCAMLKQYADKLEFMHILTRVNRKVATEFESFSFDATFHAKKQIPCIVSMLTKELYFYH
#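 Test system: Procaspase-3 D3A mutant, all three cleavage aspartates alanine | Dosing: Single dose, 8.5 µM nominal compound, 0.8% DMSO | Schedule: 1 h preincubation, 2 h reaction | Technique: 405 nm absorbance of p-nitroaniline, reads at 0 and 120 min | Repeats: One well per compound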
# MPTP block: inhibitors of mitochondrial permeability transition pore. 1.4% of 360,000 active. inhibition, % at 10 µM. AID 602449. isolated mouse mitochondria, Ca2+ swelling absorbance, 30 min;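 active means inhibition of 50% or more, scaled per plate between neutral and stimulator controls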;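 further: 0% = DMSO wells given calcium and 100% = 1 mM EGTA wells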
# proCasp7 act: counter-screen for procaspase-3 activators: activators of human procaspase-7. AID 463210. activation, % at 8.5 µM. 0.093% of 330,000 active. recombinant procaspase-7, Ac-DEVD-pNA absorbance 405 nm; D23A/D198A/D206A triple mutant, cannot self-cleave; scale: DMSO 0, 5 µM enzyme 100. P55210;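 active means percent activation above the screen-wide mean plus 3 SD, cut at about 25% in these data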
# Target sequence (P55210 whole entry D23A/D198A/D206A): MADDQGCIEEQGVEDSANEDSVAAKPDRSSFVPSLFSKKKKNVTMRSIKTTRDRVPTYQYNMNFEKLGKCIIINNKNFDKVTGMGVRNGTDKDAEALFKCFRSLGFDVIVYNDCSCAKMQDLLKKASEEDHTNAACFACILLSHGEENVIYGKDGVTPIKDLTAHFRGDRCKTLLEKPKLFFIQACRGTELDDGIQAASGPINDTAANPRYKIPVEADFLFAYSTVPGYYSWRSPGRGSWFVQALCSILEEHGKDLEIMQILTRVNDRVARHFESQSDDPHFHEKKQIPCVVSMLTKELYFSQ
#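 Replicates: singlicate. Assay system: Procaspase-7 triple mutant (PC-7 D3A). Signal: 405 nm absorbance of p-nitroaniline. Times: 1 h preincubation, 2 h reaction. Buffer or medium: Zinc-free HEPES pH 7.4 with 300 mM NaCl, 0.01% Triton X-100. Also added: DEVD-pNA substrate. Benchmarks: DMSO wells as 0%, DMSO with 5 µM added PC-7 as 100%.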
# aDG glyco up: alpha-DG glycosylation activation; Pro5-aDG cells, alpha-DG glycosylation AlphaScreen (IIH6); 0% Pro5, 100% B10-LARGE cell signal; activation, % at 10 µM; 0.22% of 360,000 active;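 active means activation of at least 8% versus controls, or a plate z-score of at least 8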;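 further: Pro5 are CHO cells carrying HIG-tagged alpha-DG that lacks glycosylation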
# NR3A LBD binder: modulators (binders) of human NR3A ligand-binding domain. NR3A LBD differential scanning fluorimetry, Tm shift; 0% = protein alone, 100% = glycine-bound protein. Tm shift relative to glycine control, % at 25 µM. 2.5% of 340,000 active;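 active means melting temperature shift of at least 10% of the positive control shift, at one fixed dose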
# Numbers without * were called inactive; nt = no result given.
SMILES,procasp3 activ,MPTP block,proCasp7 act,aDG glyco up,NR3A LBD binder
COc1ccc(NC(=O)Nc2ccc(Br)c(C)c2)cc1,6.1,35.6,-2.5,0.4,25.2*
O=C(c1ccccc1)c1ccc(OCCCCN2CCCCC2)cc1,-12.4,-0.1,-5.5,0.5,-17.0
CC(=O)N1C[C@@H](CO)[C@@H](N(C)C(=O)C(C)(C)C)C[C@H]1c1ccccc1,nt,-1.4,nt,0.0,nt
O=C(CSc1ccc(Cl)cc1)Nc1ccc(N2CCN(C(=O)c3ccco3)CC2)cc1,-4.8,-0.5,7.2,0.8,0.9
COc1ccc(/C=C2/SC(=S)N(Cc3ccccc3)C2=O)cc1O,nt,3.7,nt,0.0,19.5*
Cc1ccc(OCC(=O)Nc2ccc(NC(=O)c3ccco3)cc2)c(C)c1,2.5,-0.2,2.9,-0.1,29.3*
CCOc1cc(/C=C/c2ccc3cccc([N+](=O)[O-])c3n2)ccc1O,-8.1,2.9,2.7,-0.1,24.7*
Cc1cccnc1NC(=O)c1ccccc1-c1ccccc1C(=O)Nc1ncccc1C,-10.8,-1.1,-4.8,0.1,-1.0
Cc1cccc(NC(=O)NCCc2ccc(Cl)cc2)c1,6.0,5.9,1.9,0.7,7.0
COc1ccc(C(C)=O)cc1Cn1c(C)c(C(=O)NC2CC2)sc1=O,nt,-1.8,nt,-0.1,nt
O=C(CSc1nnc(-c2c[nH]c3ccccc23)o1)c1ccc(-c2ccccc2)cc1,-2.5,1.8,8.2,0.2,24.2*
C#CCN1C=CC(=O)[C@@H](OC(=O)Nc2ccc(C)cc2)[C@H]1c1ccccc1Br,nt,0.5,nt,-0.1,-1.4
O=C(CSc1ncnc2nc[nH]c12)N1CCOCC1,3.9,-2.0,-1.1,0.0,10.5*
COc1cccc(C2c3cc4c(cc3OC(N3CCCC3)C2C)OCO4)c1O (stereo unspecified),nt,1.5,nt,0.0,15.4*
COc1ccc(NC(=O)C2(C)Cc3c(-c4cccc(C(F)(F)F)c4)ccnc3O2)cn1 (stereo unspecified),nt,1.0,nt,0.0,nt
O=C(Nc1ccc(F)cc1)C(c1cccc(F)c1)N1CCN(c2ccncc2)CC1 (stereo unspecified),nt,19.9,nt,0.1,nt
COc1cccc(NC(=O)NCCC2=CCCCC2)c1,-0.2,11.8,2.9,0.0,0.3
Cc1ccnc(Nc2nc(-c3ccc(O)cc3)cs2)c1,12.3,5.5,5.3,-0.3,17.9*
CCN(CC(=O)NC1CCS(=O)(=O)C1)S(=O)(=O)c1ccc(Cl)c(C(F)(F)F)c1 (stereo unspecified),nt,-0.5,nt,-0.1,2.1
COc1ccc(O)c(/C=C2/SC(=S)N(Cc3ccccc3)C2=O)c1,-22.0,1.8,-34.9,0.2,15.6*
O=C(COc1ccc2ccccc2c1Br)NNC(=O)Nc1ccccc1,-2.4,0.4,-9.4,0.5,10.4*
CC(C)(C)N1C(=O)c2ccc(C(=O)Nc3ccc(C(=O)O)cc3)cc2C1=O,5.8,0.4,6.9,0.3,0.7
Cn1c(N)c(C(=O)COC(=O)/C=C/c2ccc(Cl)c(Cl)c2)c(=O)n(C)c1=O,8.9,0.6,5.7,1.5,16.8*
O=[N+]([O-])c1cccc(/C=C/c2nc(C=Nc3ccc4ccccc4c3)c(O)o2)c1,4.3,-0.2,3.5,-0.1,11.1*
NNC(=S)Nc1ccc(S(=O)(=O)N2CCCCC2)cc1,-7.6,-0.4,-7.9,-0.2,-4.9
SMILES,procasp3 activ,MPTP block,proCasp7 act,aDG glyco up,NR3A LBD binder
Nc1nc2c(-c3ccc(Br)cc3)nnn2c2ccccc12,-0.5,5.0,2.9,0.2,37.2*
O=C(Nc1ccc(F)cc1)Oc1ccc[nH]c1=O,11.5,3.2,-3.2,-0.1,11.9*
O=C(/C=C/c1cccc([N+](=O)[O-])c1)OC1CCCCC1=O (stereo unspecified),-4.6,-1.7,10.5,-0.1,12.0*
CCNC(=O)C1(C)CCN(C(=O)c2ccc(C#N)cc2)C1 (stereo unspecified),nt,-0.7,nt,-0.2,nt
O=C(NCCC1=CCCCC1)C(=O)NCC(c1ccco1)N1CCN(c2ccc(F)cc2)CC1 (stereo unspecified),-0.7,3.9,2.3,0.1,10.0*
O=C(NCc1ccco1)c1ccc(Cl)c(S(=O)(=O)N2CCCC2)c1,-6.8,-0.6,-9.0,-0.1,2.5
O=C(Cn1c(-c2ccccc2)noc1=O)NCc1ccccc1,8.7,-0.3,4.1,0.2,12.7*
Cc1ccc2nc(-c3ccc(SCC(=O)Nc4nnc(C)s4)nc3)[nH]c2c1,-0.5,0.9,0.1,0.1,23.9*
O=C(NC1CCCCC1)OC1CC2CC1[C@H]1CCCCN1C2=O (stereo partly specified),nt,-3.4,nt,-0.2,nt
CN(C)c1ccc(/C=N/N2C(=S)SC(C)(C)C2N(O)C(=O)Nc2ccc([N+](=O)[O-])cc2)cc1 (stereo unspecified),12.2,15.3,-2.4,-0.2,10.9*
CC(C)C(=O)Nc1nnc(SCC(=O)Nc2ccc3c(c2)OCCO3)s1,-3.3,0.1,2.7,-0.1,4.7
Nc1nc(N)c(N=Nc2ccc(Cl)cc2)c(=O)[nH]1,-2.1,0.3,3.8,-0.5,0.6
O=C(O)COc1ccccc1/C=N/Nc1ccc(S(=O)(=O)Nc2ccc(Cl)cc2)cc1[N+](=O)[O-],-3.6,0.6,-18.1,-0.2,10.5*
COc1ccc(NS(=O)(=O)c2cc([N+](=O)[O-])ccc2NN=Cc2ccccc2OCC(=O)O)cc1,-11.4,2.7,-7.0,0.1,40.2*
O=C(N/N=C/C(Cl)=C\c1ccccc1)c1cccs1,-6.0,5.1,-0.6,0.6,13.2*
COc1ccccc1Nc1nc2ccc(C)cc2cc1C#N,16.1,-2.2,5.8,0.1,-2.6
CCOC(=O)Nc1cccc(Nc2ccccc2)c1,4.4,3.1,-5.4,0.1,26.6*
CCOC(=O)c1cc(-c2ccccc2)sc1NC(=O)COC(=O)c1ccc(Cl)c(S(N)(=O)=O)c1,3.2,-0.2,16.4,-0.4,11.4*
Cc1ccc(F)cc1NC(=O)c1ccc(NS(=O)(=O)c2ccc(Br)s2)cc1,1.6,-4.5,-0.9,-0.1,16.3*
COc1ccc(NC(=O)COC(=O)CCCOc2ccc(Cl)cc2Cl)cc1,-3.0,0.6,1.1,0.1,27.2*
N#Cc1cc2c(nc1SCc1nc3ccccc3[nH]1)CCC2,1.4,nt,-5.6,nt,nt
Cc1ccn2c(C(=O)CSc3ccccc3Cl)c(C)nc2c1,-6.8,-0.7,5.4,0.2,13.6*
CCN1C(=O)/C(=C\c2ccncc2)SC1=Nc1ccc(C)c(C)c1,-7.8,0.8,4.3,0.0,13.1*
O=C(NCC1CCN(Cc2ccccc2F)CC1)Nc1cc(F)ccc1F,2.0,0.8,14.4,0.1,-0.3
O=S1(=O)CCN(Cc2cccnc2)CC1,nt,-1.1,nt,-0.2,nt
